From ChEMBL document CHEMBL1127011, “Structure-activity relationship of glycine betaine analogs on osmotolerance of enteric bacteria” (1993) come the findings set out here.

Format in all cases: functional
Experiment [1] has as its system Escherichia coli. The experiment is described as follows: Maximum NaCl molar concentration that showed 50% bacterial growth in Escherichia coli ATCC 25922 at minimum media (MM). The procedure, abridged: (§1)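 Single colony from MacConkey agar subcultured overnight in minimal medium at 37 °C. Inoculum: 1:200 dilution of 0.5 McFarland standard (~5 × 10^5 cfu/mL final) into minimal medium with NaCl 0.1–1 M in 0.1 M steps. Test compound 0.1 mM, alone or with GB or Chol 0.1 mM. OD600 read at 48 h. Endpoint is highest NaCl giving ≥50% growth versus full-growth tubes. Mean of three ±SD.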

The subject of experiment [2] is Escherichia coli. Put plainly: Maximum NaCl molar concentration that showed 50% bacterial growth in Escherichia coli K10 at MM+0.1 mmol GB (Glycine Betaine). The procedure, abridged: as §1
For experiment [3], the system named is Escherichia coli. The experiment is described as follows: Maximum NaCl molar concentration that showed 50% bacterial growth in Escherichia coli 31 at minimum media (MM). The procedure, abridged:
as §1

The test system of experiment [4] is Escherichia coli. The experiment is described as follows: Maximum NaCl molar concentration that showed 50% bacterial growth in Escherichia coli ATCC 25922 at MM+0.1 mmol Choline. The procedure, abridged: as §1
Experiment [5] concerns Escherichia coli. Put plainly: Maximum NaCl molar concentration that showed 50% bacterial growth in Escherichia coli ATCC 25922 at MM+0.1 mmol GB (Glycine Betaine). The procedure, abridged:
as §1

For experiment [6], the system named is Escherichia coli. The experiment is described as follows: Maximum NaCl molar concentration that showed 50% bacterial growth in Escherichia coli K10 at minimum media (MM). A digest of the protocol:
as §1

Experiment [7] deals with Escherichia coli. The experiment is described as follows: Maximum NaCl molar concentration that showed 50% bacterial growth in Escherichia coli 31 at MM+0.1 mmol Choline. A digest of the protocol:
as §1

Experiment [8] has as its system Escherichia coli. The experiment is described as follows: Maximum NaCl molar concentration that showed 50% bacterial growth in Escherichia coli 31 at MM+0.1 mmol GB (Glycine Betaine). The procedure, abridged: as §1
Experiment [9] concerns Escherichia coli. The experiment is described as follows: Maximum NaCl molar concentration that showed 50% bacterial growth in Escherichia coli K10 at MM+0.1 mmol Choline. The procedure, abridged: as §1

As for `C[N+](C)(C)CC(=O)Nc1ccc(S(=O)(=O)NC(=O)C[N+](C)(C)C)cc1.[Cl-].[Cl-]`, the Max salt tolerance is 0.5 in the experiment on Escherichia coli [1]; 0.9 in the experiment with Escherichia coli [2]; 0.73 in the experiment on Escherichia coli [3]; 0.8 in the experiment with Escherichia coli [4]; 0.83 in the experiment with Escherichia coli [5]; 0.56 in the experiment with Escherichia coli [6]. For the same compound, the Max salt tolerance in the experiment with Escherichia coli [7] is 0.9; with Escherichia coli [8] it was 0.9; in the experiment on Escherichia coli [9], 0.86.
On to `C[N+]1(CS(=O)(=O)[O-])CCCCC1`, for which the Max salt tolerance in the experiment with Escherichia coli [1] stood at 0.13; in the experiment on Escherichia coli [2], 0.9; in the experiment on Escherichia coli [3], 0.43; with Escherichia coli [4], 0.2; in the experiment with Escherichia coli [5] it was 0.86; with Escherichia coli [6] it was 0.35. Besides, the figures for the Max salt tolerance in the experiment on Escherichia coli [7], in the experiment on Escherichia coli [8] and with Escherichia coli [9] were 0.88, 0.93 and 0.5, respectively.
`C[N+](C)(C)CC(=O)[N-]S(=O)(=O)c1ccccc1`: the Max salt tolerance in the experiment with Escherichia coli [1] is 0.5; in the experiment on Escherichia coli [2] it was 0.9; in the experiment on Escherichia coli [3], 0.73; in the experiment on Escherichia coli [4], 0.8; with Escherichia coli [5], 0.83; with Escherichia coli [6] it was 0.56. For the same compound, the Max salt tolerance with Escherichia coli [7] is reported as 0.9; in the experiment on Escherichia coli [8], 0.9; with Escherichia coli [9], 0.86.
With `C[N+](C)(C)CC(=O)[N-]S(=O)(=O)c1ccc(NC(=O)CCl)cc1`, the Max salt tolerance with Escherichia coli [1] stood at 0.1; with Escherichia coli [2], 0.86; in the experiment on Escherichia coli [3] it was 0.63; in the experiment on Escherichia coli [4], 0.8; in the experiment with Escherichia coli [5] it was 0.86; in the experiment on Escherichia coli [6] it was 0.3. Further, the Max salt tolerance with Escherichia coli [7] stood at 0.8; with Escherichia coli [8], 0.9; in the experiment with Escherichia coli [9] it was 0.8.
As to `C[N+](C)(C)CC(=O)Nc1ccc(S(N)(=O)=O)cc1.[Cl-]`, the Max salt tolerance in the experiment with Escherichia coli [1] is 0.5; in the experiment on Escherichia coli [2], 0.9; in the experiment with Escherichia coli [3], 0.73; with Escherichia coli [4], 0.8; with Escherichia coli [5], 0.83; in the experiment with Escherichia coli [6], 0.56. The Max salt tolerance in the experiment on Escherichia coli [7] turned out to be 0.9; in the experiment with Escherichia coli [8] it was 0.9; in the experiment with Escherichia coli [9] it was 0.86.
Turning to `C[N+]1(CS(=O)(=O)[O-])CCCC1`, the Max salt tolerance in the experiment with Escherichia coli [1] turned out to be 0.13; with Escherichia coli [2], 0.97; in the experiment with Escherichia coli [3], 0.7; with Escherichia coli [4], 0.2; with Escherichia coli [5] it was 0.87; in the experiment with Escherichia coli [6] it was 0.5. Besides, the Max salt tolerance in the experiment on Escherichia coli [7] was 0.86; in the experiment with Escherichia coli [8] it was 0.93; in the experiment on Escherichia coli [9], 0.6.
Take `C[N+](C)(C)CC(=O)[N-]S(=O)(=O)c1ccc(NC(=O)CI)cc1`: the Max salt tolerance in the experiment with Escherichia coli [1] stood at 0.1; with Escherichia coli [2], 0.86; in the experiment on Escherichia coli [3] it was 0.63; in the experiment on Escherichia coli [4], 0.8; in the experiment on Escherichia coli [5], 0.86; in the experiment on Escherichia coli [6], 0.3. The Max salt tolerance came out at 0.8 in the experiment with Escherichia coli [7], 0.9 in the experiment on Escherichia coli [8] and 0.8 with Escherichia coli [9].
For the compound `CCC(=O)Nc1ccc(S(=O)(=O)[N-]C(=O)C[N+](C)(C)C)cc1`, the Max salt tolerance in the experiment on Escherichia coli [1] is on record as 0.4; in the experiment with Escherichia coli [2] it was 0.9; with Escherichia coli [3], 0.7; in the experiment with Escherichia coli [4], 0.8; in the experiment on Escherichia coli [5], 0.86; in the experiment with Escherichia coli [6] it was 0.57. The Max salt tolerance with Escherichia coli [7] came to 0.8; in the experiment with Escherichia coli [8] it was 0.9; in the experiment with Escherichia coli [9] it was 0.83.
With `C[N+](C)(C)CS(=O)(=O)[O-]`, the Max salt tolerance was 0.27 in the experiment on Escherichia coli [1]; 0.93 in the experiment with Escherichia coli [2]; 0.83 with Escherichia coli [3]; 0.33 with Escherichia coli [4]; 0.86 with Escherichia coli [5]; 0.83 with Escherichia coli [6]. The Max salt tolerance with Escherichia coli [7], in the experiment with Escherichia coli [8] and in the experiment with Escherichia coli [9] was 0.9 throughout.
For the compound `C[N+]1(CS(=O)(=O)[O-])CCOCC1`, the Max salt tolerance came out at 0.2 with Escherichia coli [1]; 0.97 in the experiment with Escherichia coli [2]; 0.77 in the experiment with Escherichia coli [3]; 0.23 with Escherichia coli [4]; 0.83 in the experiment with Escherichia coli [5]; 0.63 in the experiment on Escherichia coli [6]. Besides, the results for the Max salt tolerance in the experiment on Escherichia coli [7], with Escherichia coli [8] and in the experiment on Escherichia coli [9] were 0.9, 0.97 and 0.87, respectively.
With `CC(=O)Nc1ccc(S(=O)(=O)[N-]C(=O)C[N+](C)(C)C)cc1`, the Max salt tolerance worked out at 0.4 in the experiment with Escherichia coli [1]; 0.9 in the experiment on Escherichia coli [2]; 0.7 in the experiment with Escherichia coli [3]; 0.8 in the experiment on Escherichia coli [4]; 0.86 in the experiment with Escherichia coli [5]; 0.57 in the experiment on Escherichia coli [6]. Moreover, the Max salt tolerance with Escherichia coli [7] was found to be 0.8; in the experiment with Escherichia coli [8], 0.9; in the experiment with Escherichia coli [9], 0.83.
Turning to `Br.C[N+](C)(C)CC(=O)[N-]S(=O)(=O)c1ccc(NC(=O)CBr)cc1`, the Max salt tolerance with Escherichia coli [1] is recorded as 0.1; with Escherichia coli [2], 0.86; in the experiment with Escherichia coli [3], 0.63; with Escherichia coli [4] it was 0.8; in the experiment with Escherichia coli [5] it was 0.86; in the experiment with Escherichia coli [6], 0.3. Moreover, the Max salt tolerance in the experiment with Escherichia coli [7] turned out to be 0.8; in the experiment on Escherichia coli [8], 0.9; in the experiment with Escherichia coli [9] it was 0.8.
Turning to `C[N+](C)(C)CC(=O)NS(=O)(=O)c1ccc(N)cc1.[Cl-]`, the Max salt tolerance was 0.5 with Escherichia coli [1]; 0.9 in the experiment on Escherichia coli [2]; 0.73 with Escherichia coli [3]; 0.8 in the experiment on Escherichia coli [4]; 0.83 in the experiment with Escherichia coli [5]; 0.56 with Escherichia coli [6]. Moreover, the Max salt tolerance is 0.9 in the experiment on Escherichia coli [7], 0.9 in the experiment with Escherichia coli [8] and 0.86 in the experiment on Escherichia coli [9].
On to `C[N+](C)(C)CP(=O)([O-])O` [HYDROGEN (TRIMETHYLAMMONIO)METHYLPHOSPHONATE], for which the Max salt tolerance with Escherichia coli [1] is recorded as 0.33; with Escherichia coli [2], 0.87; with Escherichia coli [3], 0.6; with Escherichia coli [4], 0.77; in the experiment on Escherichia coli [5], 0.8; in the experiment on Escherichia coli [6], 0.4. The Max salt tolerance with Escherichia coli [7] is given as 0.83; with Escherichia coli [8], 0.9; with Escherichia coli [9] it was 0.77.
